Measurements reported in ChEMBL document CHEMBL1142957, “Total structure and inhibition of tumor cell proliferation of laxaphycins” (J Med Chem, 2007).
Calls of active or inactive are those of the source. The calls are words filed in the database; no cut-off is given here.

Legend:
CCRF-CEM [1] = test: Cytotoxicity against drug-sensitive CCRF-CEM cells after 72 hrs; format: cell-based; settings: Homo sapiens
Summary of the method: (§1)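 Leukemic lymphoblasts (parent CCRF-CEM, Pgp-overexpressing CEM/VLB100, topo II-altered CEM/VM-1) grown in RPMI 1640 with 10% FCS and antibiotics, 37 °C, 5% CO2. Serial dilutions in medium added to 2 × 10⁵ cells/mL for 3 days, medium not renewed. Survivors counted on a Coulter counter. Triplicate, averaged.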

[2] = Cytotoxicity against vinblastine-resistant CEM/VLB100 cells after 72 hrs; format: cell-based; settings: Homo sapiens, CEM/VLB100, 72 h; summary of the method: as §1
[3] = Cytotoxicity against teniposide-resistant CEM/VM1 cells after 72 hrs; format: cell-based; settings: Homo sapiens, CEM-VM1, 72 h; summary of the method: as §1
CCRF-CEM [4] = test: Ratio of IC50 for vinblastine-resistant CEM/VLB100 cells over IC50 for drug-sensitive CCRF-CEM cells; format: functional, Homo sapiens
CCRF-CEM [5] = test: Ratio of IC50 for teniposide-resistant CEM/VM1 cells over IC50 for drug-sensitive CCRF-CEM cells; format: functional, Homo sapiens
CCRF-CEM [6] = test: Antiproliferative activity against CCRF-CEM cells at 20 uM after 72 hrs; format: functional, cell-based; settings: Homo sapiens; summary of the method: as §1
DLD-1 = test: Antiproliferative activity against human DLD1 cells at 5 uM after 48 hrs by RRT assay; format: functional, cell-based
Summary of the method: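 Adherent lines in supplemented Glutamax MEM, 37 °C, 5% CO2. Seeded 5 × 10³ cells/well, adhered 16 h, then treated 48 h continuously, alone or in combination, in 0.5% DMSO (solvent control). Resazurin 25 µg/mL in MEM added, 1 h at 37 °C, fluorescence 530/590 nm. Survival = % of control after blank subtraction; IC50 from concentration–survival curve. Two independent assays in triplicate.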

Row | Compound | IC50 (CCRF-CEM [1]) | IC50 [2] | IC50 [3] | Ratio IC50 (CCRF-CEM [4]) | Ratio IC50 (CCRF-CEM [5]) | Activity (CCRF-CEM [6]) | Activity (DLD-1)
1 | CCCCCCC[C@@H]1CC(=O)N[C@@H](C(C)C)C(=O)N[C@@H]([C@@H](O)C(C)C)C(=O)N[C@@H](C)C(=O)N[C@H]([C@@H](O)C(C)C)C(=O)N[C@@H](CCC(N)=O)C(=O)N(C)[C@@H]([C@@H](C)CC)C(=O)N[C@H]([C@@H](O)C(N)=O)C(=O)N[C@@H]([C@@H](C)O)C(=O)N2C[C@H](O)C[C@H]2C(=O)N[C@H](CC(C)C)C(=O)N[C@@H]([C@@H](C)O)C(=O)N1 [LAXAPHYCIN B3] | 1.5 µM | 1.35 µM | 1.45 µM | 0.9 | 1 | – | –
2 | C/C=C1/NC(=O)[C@H](CCO)NC(=O)C[C@@H](CCCCC)NC(=O)CNC(=O)[C@H](CC(C)C)NC(=O)[C@@H]([C@@H](C)CC)NC(=O)[C@H]([C@@H](C)CC)NC(=O)[C@@H](CC(C)C)NC(=O)[C@@H](Cc2ccccc2)NC(=O)[C@H](CCO)NC(=O)[C@@H]2C[C@@H](O)CN2C1=O [LAXAPHYCIN A] | > 20 µM | > 20 µM | > 20 µM | – | – | inactive | inactive
